Dynein transport: blocks dynein driven cargo transport along microtubules. AID 1381. z-score, hits read low. 0.47% of 220,000 active. 3617.4 mouse cells, GR-EGFP nuclear translocation imaging; test concentration mostly 20 µM; stimulated with dexamethasone, 1 µM; active compounds read low;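 active = plate z-score of nuclear minus cytoplasmic receptor signal below a set negative limit, without overly bright fluorescence or cell loss, cut at about -3.5 in these data, passing the limit was not always enough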;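 note: z-score of nuclear minus cytoplasmic ring GR-EGFP intensity difference per well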
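Buffer or medium: tetracycline-free induction medium containing charcoal-stripped FBS / Reagent: dexamethasone agonist, 1.0 µM final, for 30 min / Technique: automated 10x imaging of fixed Hoechst-stained cells / Times: induction 48 h, compound 1 h, agonist 30 min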
Insulin prom inh: TRM-6 insulin promoter activity inhibition | TRM-6 cells, insulin promoter-eGFP reporter, imaging; reporter expression induced with tamoxifen | inhibition, % at 2 µM | 0.9% of 130,000 active;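 active = inhibition above the mean plus 3 SD, with well images judged a real hit on visual review, cut at about 60% in these data, passing the limit was not always enough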
Insulin prom up: MIN6 insulin promoter up-regulation | z-score at 5 µM | 0.3% of 190,000 active | MIN6 insulin promoter-GFP reporter, high-content imaging; active compounds read high;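 active = z-score above 3 at 5 µM with at least 500 cells counted in the well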
Autophagy mod: modulators of autophagy. calls only at 10 µM (by protocol). 0.98% of 190,000 active. AID 463193. MEF GFP-LC3 puncta imaging; test concentration mostly 10 µM;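 active = percentage of spot-positive cells more than 3 SD above its plate mean, without a fluorescence outlier flag or 80% toxicity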;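 note: spot-positive cell cutoff set from DMSO-treated cells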
Active calls of the source: *; i = inactive; u = inconclusive; x = no result given; + = active, no number. Shown are actives, neighbours in structure and some others; about 2% of the full set was active somewhere.

SMILES	Dynein transport	Insulin prom inh	Insulin prom up	Autophagy mod
CCN(CC)Cc1c(O)ccc2occ(C(=O)c3ccc(OC)cc3)c12	-0.22	-105	-1.3	i
CCOC(=O)c1c(N)nn(C(C)=O)c1-c1ccccc1	-0.76	18	1	i
COc1ccc(N=c2oc3ccccc3cc2C(=O)Nc2ccccn2)cc1OC	-0.52	29	0.03	+
Cc1cc(C)c2cc(C(=O)Nc3ccccc3)[nH]c2c1	-0.17	x	0.48	x
CCN(CC)CCN1C(=O)c2oc3ccccc3c(=O)c2C1c1cccc(Br)c1 (stereo not drawn)	0.54	0	x	i
N#C/C(=C\Nc1ccc2cn[nH]c2c1)c1nc(-c2ccccc2)cs1	1.3	27	-1.9	i
CC(C)n1c(=O)[nH][nH]c1=S	0.61	x	x	x
CCOC(=O)Cc1csc(NC(=O)CSc2nc(N)c3c(C)c(C)sc3n2)n1	0.024	100*	x	i
COc1ccc(CC(=O)n2[nH]c(=O)c3ccccc3c2=O)cc1OC	-0.23	x	0.36	x
C#CCn1c(-c2cccs2)nc2ccccc21	-1.3	93*	0.37	i
COc1ccc(C)cc1NC(=O)c1nn(C)cc1Br	-1.2	x	-0.64	x
COc1cc(/C=N/NC(=S)NC2CC3CC2C2C=CCC32)ccc1O (stereo not drawn)	-0.68	x	-0.69	x
Cc1ccc(C)c(OCC(=O)N2CCOCC2)c1	-0.52	89*	0.47	i
Cn1nc(-c2ccc(Cl)cc2)c2cc(C(=O)NCC3CCCO3)sc21 (stereo not drawn)	-1.4	x	0.38	i
CCN(CC)CCNc1ncnc2c1[nH]c1ccc(OC)cc12	-0.21	x	x	i
COc1ccc(S(=O)(=O)Nc2ccc3c(c2)OCO3)cc1C	0.58	86*	x	i
COc1ccc(NC(=O)c2sc3nc(-c4cccnc4)ccc3c2N)cc1	0.15	x	6*	x
NCC(O)(c1ccc(Cl)cc1)c1ccc(Cl)cc1	0.16	x	-1.1	+
COc1ccc(NC(=O)CN(C)CC(=O)Nc2cccc(S(=O)(=O)N(C)c3ccccc3)c2)cc1	-0.48	x	-1.1	i
C=CCSc1ncc(C(=O)OCC)c(N)n1	-0.93	100*	0.22	i
Cn1cc(/C=C2\SC(=O)N(c3ccccc3)C2=O)c2ccccc21	0.39	x	-0.43	+
COc1cc(OC)c(NC(=O)c2ccoc2C)cc1Cl	1.1	71*	0.38	i
Cc1ccc(NC(=O)c2ccc(NCCN)c([N+](=O)[O-])c2)cc1	-0.38	-13	x	i
Cc1ccc2c(n1)CC(C)(C)C/C2=N\O	-0.94	90*	x	i
O=C(Cn1c2ccccc2c(=O)c2ccccc21)N/N=C/c1cc([N+](=O)[O-])ccc1N1CCCCCC1	-1.2	x	-0.35	+
SMILES	Dynein transport	Insulin prom inh	Insulin prom up	Autophagy mod
O=C(CC12CC3CC(CC(C3)C1)C2)NCC(=O)N1CCc2ccccc2C1	0.71	-23	3.3*	i
Cc1cccc(Nc2nc(N)nc(CN3CCC(C)CC3)n2)c1C	0.27	100*	0.86	i
COc1ccc(-c2ccc3c(N)c(C(=O)c4cccc(OC)c4)sc3n2)cc1	-0.49	-67	x	+
COc1ccc(-c2c(C#N)c(N)nc3sc(C(=O)c4ccc(C)cc4)c(N)c23)cc1	-1.2	-3	0.19	+
COc1ccc(C(=O)NCCCc2nc3ccccc3n2Cc2ccccc2C)cc1OC	0.058	-24	-0.56	+
O=[N+]([O-])c1ccc(N/N=C/c2sc(N3CCOCC3)nc2-c2ccccc2)c(S(=O)(=O)Nc2ccccc2Cl)c1	-3.5	x	x	+
COc1ccc(NC(=O)CCCn2cc([N+](=O)[O-])cn2)cc1	-0.22	0	-0.26	i
COCCNC(=S)N/N=C1\CC(C)CC(C)(C)C1 (stereo not drawn)	-0.38	25	0	i
Cc1nc2ccc(NC(=O)c3ccc(Cl)c([N+](=O)[O-])c3)cc2s1	0.27	x	-0.24	i
COc1cccc(/C=N/Nc2ncnc(Cl)c2N)c1O	0.87	26	u	i
CCN(CC)CCNC(=O)c1ccc(NC(=O)c2cn(-c3ccccc3)nc2-c2cccs2)cc1	-7.3*	x	0.79	+
Cc1nc(S/C(=C/c2ccc(OCc3ccc(C(=O)O)cc3)cc2)C(=O)O)n[nH]1	0.17	x	0.25	i
COc1ccc(C(OCC2CO2)c2ccc(OC)cc2)cc1 (stereo not drawn)	-0.57	77*	0.24	i
CCOC(=O)c1cc(-c2ccccc2)sc1NC(=S)Nc1cc(C)ccn1	3	x	0.24	+
CCOc1ccc(CNC(=O)CCn2c(=O)oc3ccccc32)cc1	-1.3	-6	3.4*	i
COc1ccc(C(=O)CN2Cc3ccccc3C2=N)cc1	-0.014	x	-0.44	x
Cc1cc2c3c(ccc(C)c3n1)N=CN2c1ccccc1	-0.22	81*	-0.39	i
CN(C)CCN=Cc1c(O)n(Cc2ccc3c(c2)OCO3)c(=O)c2ccccc12	-0.87	29	-1.2	i
COC(=O)c1ccc(S(=O)(=O)N2Cc3ccccc3C2)cc1	0.17	-39	-0.3	i
COc1cc(OC)c(NC(=O)c2c(-c3ccccc3)noc2C)cc1Cl	-0.54	79*	-0.38	i
c1ccc2c(c1)[nH]c1c(N3CCC4(CC3)OCCO4)ncnc12	-0.52	0	-4.7	i
COc1cc(/C=N/NC(=O)C(=O)/C=C2\NC(C)(C)Cc3ccccc32)ccc1O	-0.91	x	0.39	x
O=C(Cn1cnc2c(nnn2Cc2ccccc2F)c1=O)NCC1CCCO1 (stereo not drawn)	-0.98	-44	0.33	+
CCn1c(-c2cccs2)nc2ccccc21	0.9	u	x	i
Nc1nc(SCCO)[nH]c(=O)c1NC(=O)c1ccccc1F	-0.62	x	-0.16	i
SMILES	Dynein transport	Insulin prom inh	Insulin prom up	Autophagy mod
COCCCn1c(-c2ccco2)nc2ccccc2c1=O	1.1	x	0.79	i
O=C(Nc1ccc(N2CCN(Cc3ccccc3Cl)CC2)cc1)c1cccnc1	-0.29	-37	x	i
Cc1ccccc1OCC(O)Cn1nnc2ccccc21 (stereo not drawn)	0.011	-44	-0.21	+
CCOC(=O)C1(C)C=C(Nc2ccccc2)C(=O)N1c1ccccc1 (stereo not drawn)	0.6	71*	1.7	i
COc1ccc(/C=N/NC(=O)CCNc2n[nH]c(=O)[nH]c2=O)c(OC)c1	-0.19	3	1.3	+
C(=C\c1nc2ccccc2[nH]1)/c1ccccc1	-0.78	93*	x	i
CCCCn1c(Oc2ccc(C(=O)OC)cc2)nc2c1c(=O)n(C)c(=O)n2C	1.1	52	-0.23	+
CCCn1c(=O)c(C#N)cn(C2CC2)c1=O	0.21	x	-0.09	x
N#CC1=C(N)C(C#N)(C#N)[C@H](c2cccnc2)[C@H]2CN(C(=O)OCc3ccccc3)CC=C12	-0.28	0	-0.21	i
CCN(CC)P(=O)(Nc1ccccc1Br)c1ccc(N(C)C)cc1NC(=O)c1ccco1 (stereo not drawn)	0.49	-57	-0.2	i
CCOC(=O)c1c(N)nn(C(=O)C(C)C)c1-c1ccc(OC)cc1	-1.8	79*	0.27	i
CC(C)(C)c1ccc(C(=O)c2c[nH]c(C(=O)NCCc3ccccn3)c2)cc1	-1.3	x	0.24	i

Screens as filed in PubChem.
